Converted amounts (≈) assume the structure as drawn. Bridge positions count the residues as written; N and C are the ends. Square brackets hold non-standard residues; d marks the D form. Peptide text beside a SMILES is read from it. * marks the point of attachment. Palmitoyl = CCCCCCCCCCCCCCCC(=O)*; Myristoyl = CCCCCCCCCCCCCC(=O)*; Lauroyl = CCCCCCCCCCCC(=O)*; dOrn = NCCC[C@@H](N)C(=O)O; Orn = NCCC[C@H](N)C(=O)O; Hexanoyl = CCCCCC(=O)*
How the values were obtained:
Format in all cases: functional
Klebsiella pneumoniae = experiment: Antibacterial activity against Klebsiella pneumoniae ATCC 13883 assessed as inhibition of bacterial growth incubated for 18 hrs by CLSI protocol based method
Method in brief: (§1)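 Single colonies from blood agar (16 h, 37 °C) grown in TSB at 37 °C, 220 rpm to OD600 ~0.5, then diluted in MHB to 2×10^5 CFU/mL. Mixed with serial MHB dilutions of DMSO stocks in polypropylene plates, sealed, and incubated 18 h at 37 °C, 600 rpm. MIC was taken as the lowest concentration with no visible growth; three technical replicates.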

Pseudomonas aeruginosa = experiment: Antibacterial activity against Pseudomonas aeruginosa PAO1 assessed as inhibition of bacterial growth incubated for 18 hrs by CLSI protocol based method; method in brief: as §1
Acinetobacter baumannii = experiment: Antibacterial activity against Acinetobacter baumannii ATCC 17961 assessed as inhibition of bacterial growth incubated for 18 hrs by CLSI protocol based method; method in brief: as §1
Escherichia coli [1] = experiment: Antibacterial activity against Escherichia coli ATCC 25922 assessed as inhibition of bacterial growth incubated for 18 hrs by CLSI protocol based method
Method in brief: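 Broth microdilution MIC. Strain streaked from glycerol stock on sheep blood agar (16 h, 37 °C); a colony was grown in TSB at 37 °C, 220 rpm, to OD600 about 0.5. Cells were diluted in MHB to 2×10^5 CFU/mL and added 1:1 to serial dilutions in MHB in polypropylene plates.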

Staphylococcus aureus = experiment: Antibacterial activity against Staphylococcus aureus USA300 assessed as inhibition of bacterial growth incubated for 18 hrs by CLSI protocol based method; method in brief: as §1
Escherichia coli [2] = experiment: Antibacterial activity against colistin-resistant Escherichia coli ATCC 25922 carrying MCR-1 gene assessed as inhibition of bacterial growth incubated for 18 hrs by CLSI protocol based method
Method in brief: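 Broth microdilution MIC. MCR-1 strain grown from glycerol stock in TSB with kanamycin (16 h, 37 °C, 220 rpm), diluted 100-fold in the same medium and grown to OD600 about 0.5. Cells were diluted in MHB to 2×10^5 CFU/mL and added 1:1 to serial dilutions in MHB. Incubated 18 h, 37 °C, 600 rpm; visual lowest no-growth concentration; three technical replicates.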

SMILES | MIC (Klebsiella pneumoniae) | MIC (Pseudomonas aeruginosa) | MIC (Acinetobacter baumannii) | MIC (Escherichia coli [1]) | MIC (Staphylococcus aureus) | MIC (Escherichia coli [2])
CC[C@H](C)[C@@H]1NC(=O)[C@@H](NC(=O)[C@H](Cc2c[nH]c3ccccc23)NC(=O)[C@@H](CCCN)NC(=O)CNC(=O)[C@H](CCCN)NC(=O)[C@@H](CCCN)NC(=O)[C@@H](Cc2c[nH]c3ccccc23)NC(=O)[C@@H](Cc2ccc(O)cc2)NC(=O)[C@H](N)CO)[C@@H](C)OC(=O)CNC(=O)CNC(=O)[C@H](CC(N)=O)NC1=O (H-[dS][dY][dW][dOrn][Orn]G[dOrn]WTINGG; ester 9-C) | > 32 µg/mL | > 32 µg/mL | > 32 µg/mL | > 32 µg/mL | > 32 µg/mL | –
CCCCCC(=O)N[C@H](CC(N)=O)C(=O)N[C@H](Cc1ccc(O)cc1)C(=O)N[C@H](Cc1c[nH]c2ccccc12)C(=O)N[C@H](CCCN)C(=O)N[C@@H](CCCN)C(=O)NCC(=O)N[C@H](CCCN)C(=O)N[C@@H](Cc1c[nH]c2ccccc12)C(=O)N[C@@H]1C(=O)N[C@@H]([C@@H](C)CC)C(=O)NCC(=O)N[C@@H](CO)C(=O)O[C@@H]1C (Hexanoyl-[dN][dY][dW][dOrn][Orn]G[dOrn]WTIGS; ester 9-C) | 4 µg/mL (≈ 2.66 µM) | > 32 µg/mL | 16 µg/mL (≈ 10.6 µM) | 8 µg/mL (≈ 5.31 µM) | > 32 µg/mL | 8 µg/mL (≈ 5.31 µM)
CCCCCC(=O)N[C@H](CO)C(=O)N[C@H](Cc1ccc(O)cc1)C(=O)N[C@H](Cc1c[nH]c2ccccc12)C(=O)N[C@H](CCCN)C(=O)N[C@@H](CCCN)C(=O)NCC(=O)N[C@H](CCCN)C(=O)N[C@@H](Cc1c[nH]c2ccccc12)C(=O)N[C@@H]1C(=O)N[C@@H]([C@@H](C)CC)C(=O)N[C@@H](CC(N)=O)C(=O)NCC(=O)NCC(=O)O[C@@H]1C (Hexanoyl-[dS][dY][dW][dOrn][Orn]G[dOrn]WTINGG; ester 9-C) | 8 µg/mL (≈ 5.12 µM) | 4 µg/mL (≈ 2.56 µM) | 16 µg/mL (≈ 10.2 µM) | 4 µg/mL (≈ 2.56 µM) | > 32 µg/mL | 8 µg/mL (≈ 5.12 µM)
CCCCCCCCCCCC(=O)N[C@H](CC(N)=O)C(=O)N[C@H](Cc1ccc(O)cc1)C(=O)N[C@H](Cc1c[nH]c2ccccc12)C(=O)N[C@H](CCCN)C(=O)N[C@@H](CCCN)C(=O)NCC(=O)N[C@H](CCCN)C(=O)N[C@@H](Cc1c[nH]c2ccccc12)C(=O)N[C@@H]1C(=O)N[C@@H]([C@@H](C)CC)C(=O)NCC(=O)N[C@@H](CO)C(=O)O[C@@H]1C (Lauroyl-[dN][dY][dW][dOrn][Orn]G[dOrn]WTIGS; ester 9-C) | 8 µg/mL (≈ 5.03 µM) | 16 µg/mL (≈ 10.1 µM) | 4 µg/mL (≈ 2.52 µM) | 8 µg/mL (≈ 5.03 µM) | 32 µg/mL (≈ 20.1 µM) | 8 µg/mL (≈ 5.03 µM)
CCCCCCCCCCCC(=O)N[C@H](CO)C(=O)N[C@H](Cc1ccc(O)cc1)C(=O)N[C@H](Cc1c[nH]c2ccccc12)C(=O)N[C@H](CCCN)C(=O)N[C@@H](CCCN)C(=O)NCC(=O)N[C@H](CCCN)C(=O)N[C@@H](Cc1c[nH]c2ccccc12)C(=O)N[C@@H]1C(=O)N[C@@H]([C@@H](C)CC)C(=O)N[C@@H](CC(N)=O)C(=O)NCC(=O)NCC(=O)O[C@@H]1C (Lauroyl-[dS][dY][dW][dOrn][Orn]G[dOrn]WTINGG; ester 9-C) | 8 µg/mL (≈ 4.86 µM) | 8 µg/mL (≈ 4.86 µM) | 2 µg/mL (≈ 1.21 µM) | 4 µg/mL (≈ 2.43 µM) | 32 µg/mL (≈ 19.4 µM) | 4 µg/mL (≈ 2.43 µM)
CCCCCCCCCCCCCC(=O)N[C@H](CC(N)=O)C(=O)N[C@H](Cc1ccc(O)cc1)C(=O)N[C@H](Cc1c[nH]c2ccccc12)C(=O)N[C@H](CCCN)C(=O)N[C@@H](CCCN)C(=O)NCC(=O)N[C@H](CCCN)C(=O)N[C@@H](Cc1c[nH]c2ccccc12)C(=O)N[C@@H]1C(=O)N[C@@H]([C@@H](C)CC)C(=O)NCC(=O)N[C@@H](CO)C(=O)O[C@@H]1C (Myristoyl-[dN][dY][dW][dOrn][Orn]G[dOrn]WTIGS; ester 9-C) | 32 µg/mL (≈ 19.8 µM) | 32 µg/mL (≈ 19.8 µM) | 4 µg/mL (≈ 2.47 µM) | 16 µg/mL (≈ 9.89 µM) | > 32 µg/mL | 16 µg/mL (≈ 9.89 µM)
CCCCCCCCCCCCCC(=O)N[C@H](CO)C(=O)N[C@H](Cc1ccc(O)cc1)C(=O)N[C@H](Cc1c[nH]c2ccccc12)C(=O)N[C@H](CCCN)C(=O)N[C@@H](CCCN)C(=O)NCC(=O)N[C@H](CCCN)C(=O)N[C@@H](Cc1c[nH]c2ccccc12)C(=O)N[C@@H]1C(=O)N[C@@H]([C@@H](C)CC)C(=O)N[C@@H](CC(N)=O)C(=O)NCC(=O)NCC(=O)O[C@@H]1C (Myristoyl-[dS][dY][dW][dOrn][Orn]G[dOrn]WTINGG; ester 9-C) | 8 µg/mL (≈ 4.78 µM) | 8 µg/mL (≈ 4.78 µM) | 2 µg/mL (≈ 1.19 µM) | 8 µg/mL (≈ 4.78 µM) | 16 µg/mL (≈ 9.55 µM) | 8 µg/mL (≈ 4.78 µM)
CCCCCCCCCCCCCCCC(=O)N[C@H](CC(N)=O)C(=O)N[C@H](Cc1ccc(O)cc1)C(=O)N[C@H](Cc1c[nH]c2ccccc12)C(=O)N[C@H](CCCN)C(=O)N[C@@H](CCCN)C(=O)NCC(=O)N[C@H](CCCN)C(=O)N[C@@H](Cc1c[nH]c2ccccc12)C(=O)N[C@@H]1C(=O)N[C@@H]([C@@H](C)CC)C(=O)NCC(=O)N[C@@H](CO)C(=O)O[C@@H]1C (Palmitoyl-[dN][dY][dW][dOrn][Orn]G[dOrn]WTIGS; ester 9-C) | > 32 µg/mL | > 32 µg/mL | 32 µg/mL (≈ 19.4 µM) | > 32 µg/mL | > 32 µg/mL | –

Reference: ChEMBL document CHEMBL5104225, “Synthesis and structure-activity relationship studies of N-terminal analogues of the lipopeptide antibiotics brevicidine and laterocidine” (RSC Med Chem, 2022)
